# Test results taken from ChEMBL document CHEMBL2029266, “Discovery and evaluation of selective N-type calcium channel blockers: 6-unsubstituted-1,4-dihydropyridine-5-carboxylic acid derivatives” (Bioorg Med Chem Lett, 2012).
# Experiments:
# Rattus norvegicus [1] = assay: Analgesic activity in Sprague-Dawley rat assessed as inhibition of formalin-induced pain at 3 mg/kg, po; type: functional
# Method in brief: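 Rats received formalin by footpad injection, and phase II pain responses were scored. Compound given orally. Inhibition is expressed as % versus the control group, n = 5.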
# [2] = biological target: T1, Voltage-gated L-type calcium channel (Rattus norvegicus, UniProt P22002+Q02485+P27732); assay: Inhibition of L-type voltage-dependent calcium channel in Sprague-Dawley rat aorta by Magnus method; type: tissue-based
# Method in brief: (§1)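 Rat aortic ring in organ bath, Tyrode's solution pH 7.4, 37 °C, 95% O2/5% CO2. Equilibrated 1 h at 2 g resting tension. Then exposed to high-K+ Tyrode (50 mM KCl replacing NaCl) and to normal Tyrode, 45 min each. Activity reported as inhibition or IC50.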
# [3] = biological target: Voltage-dependent N-type calcium channel subunit alpha-1B (Homo sapiens, UniProt Q00975); assay: Inhibition of N-type voltage-dependent calcium channel CaV2.2 in human IMR32 cells assessed as inhibition of KCl-induced increase in intracellular calcium concentration preincubated for 4 to 5 mins before KCl challenge; type: cell-based, IMR-32
# Method in brief: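 IMR-32 cells on poly-L-lysine/collagen dishes, differentiated with 1 mM dibutyl-cAMP and 2.5 µM bromodeoxyuridine for 10–14 days. Loaded with 2.5 µM fura-2/AM, 37 °C, 30 min. HEPES recording medium with 1 µM nifedipine throughout. Calcium rise evoked by 60 mM KCl for 6 s, repeated every 5 min. Compound at 0.1, 1 or 10 µM; IC50 from ≥2 independent experiments.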
# [4] = biological target: T1, Voltage-gated L-type calcium channel; assay: (§2) Inhibition of L-type voltage-dependent calcium channel in Sprague-Dawley rat aorta at 10 uM by Magnus method; type: tissue-based; details: 10 µM; method in brief: as §1
# [5] = biological target: L-type voltage-dependent calcium channel (Rattus norvegicus, UniProt P22002+P27732+Q02485); assay: as §2; type: tissue-based; details: Sprague-Dawley, isolated rat aorta; method in brief: as §1
# Rattus norvegicus [6] = assay: Analgesic activity in Sprague-Dawley rat assessed as inhibition of formalin-induced pain at 100 mg/kg, po; type: functional
# Method in brief: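 Formalin injected into the rat footpad; phase II pain responses scored after oral dosing. Read-out is % inhibition relative to the control group, n = 3 animals at this dose.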
# Sequence of Voltage-dependent N-type calcium channel subunit alpha-1B (Q00975 whole entry): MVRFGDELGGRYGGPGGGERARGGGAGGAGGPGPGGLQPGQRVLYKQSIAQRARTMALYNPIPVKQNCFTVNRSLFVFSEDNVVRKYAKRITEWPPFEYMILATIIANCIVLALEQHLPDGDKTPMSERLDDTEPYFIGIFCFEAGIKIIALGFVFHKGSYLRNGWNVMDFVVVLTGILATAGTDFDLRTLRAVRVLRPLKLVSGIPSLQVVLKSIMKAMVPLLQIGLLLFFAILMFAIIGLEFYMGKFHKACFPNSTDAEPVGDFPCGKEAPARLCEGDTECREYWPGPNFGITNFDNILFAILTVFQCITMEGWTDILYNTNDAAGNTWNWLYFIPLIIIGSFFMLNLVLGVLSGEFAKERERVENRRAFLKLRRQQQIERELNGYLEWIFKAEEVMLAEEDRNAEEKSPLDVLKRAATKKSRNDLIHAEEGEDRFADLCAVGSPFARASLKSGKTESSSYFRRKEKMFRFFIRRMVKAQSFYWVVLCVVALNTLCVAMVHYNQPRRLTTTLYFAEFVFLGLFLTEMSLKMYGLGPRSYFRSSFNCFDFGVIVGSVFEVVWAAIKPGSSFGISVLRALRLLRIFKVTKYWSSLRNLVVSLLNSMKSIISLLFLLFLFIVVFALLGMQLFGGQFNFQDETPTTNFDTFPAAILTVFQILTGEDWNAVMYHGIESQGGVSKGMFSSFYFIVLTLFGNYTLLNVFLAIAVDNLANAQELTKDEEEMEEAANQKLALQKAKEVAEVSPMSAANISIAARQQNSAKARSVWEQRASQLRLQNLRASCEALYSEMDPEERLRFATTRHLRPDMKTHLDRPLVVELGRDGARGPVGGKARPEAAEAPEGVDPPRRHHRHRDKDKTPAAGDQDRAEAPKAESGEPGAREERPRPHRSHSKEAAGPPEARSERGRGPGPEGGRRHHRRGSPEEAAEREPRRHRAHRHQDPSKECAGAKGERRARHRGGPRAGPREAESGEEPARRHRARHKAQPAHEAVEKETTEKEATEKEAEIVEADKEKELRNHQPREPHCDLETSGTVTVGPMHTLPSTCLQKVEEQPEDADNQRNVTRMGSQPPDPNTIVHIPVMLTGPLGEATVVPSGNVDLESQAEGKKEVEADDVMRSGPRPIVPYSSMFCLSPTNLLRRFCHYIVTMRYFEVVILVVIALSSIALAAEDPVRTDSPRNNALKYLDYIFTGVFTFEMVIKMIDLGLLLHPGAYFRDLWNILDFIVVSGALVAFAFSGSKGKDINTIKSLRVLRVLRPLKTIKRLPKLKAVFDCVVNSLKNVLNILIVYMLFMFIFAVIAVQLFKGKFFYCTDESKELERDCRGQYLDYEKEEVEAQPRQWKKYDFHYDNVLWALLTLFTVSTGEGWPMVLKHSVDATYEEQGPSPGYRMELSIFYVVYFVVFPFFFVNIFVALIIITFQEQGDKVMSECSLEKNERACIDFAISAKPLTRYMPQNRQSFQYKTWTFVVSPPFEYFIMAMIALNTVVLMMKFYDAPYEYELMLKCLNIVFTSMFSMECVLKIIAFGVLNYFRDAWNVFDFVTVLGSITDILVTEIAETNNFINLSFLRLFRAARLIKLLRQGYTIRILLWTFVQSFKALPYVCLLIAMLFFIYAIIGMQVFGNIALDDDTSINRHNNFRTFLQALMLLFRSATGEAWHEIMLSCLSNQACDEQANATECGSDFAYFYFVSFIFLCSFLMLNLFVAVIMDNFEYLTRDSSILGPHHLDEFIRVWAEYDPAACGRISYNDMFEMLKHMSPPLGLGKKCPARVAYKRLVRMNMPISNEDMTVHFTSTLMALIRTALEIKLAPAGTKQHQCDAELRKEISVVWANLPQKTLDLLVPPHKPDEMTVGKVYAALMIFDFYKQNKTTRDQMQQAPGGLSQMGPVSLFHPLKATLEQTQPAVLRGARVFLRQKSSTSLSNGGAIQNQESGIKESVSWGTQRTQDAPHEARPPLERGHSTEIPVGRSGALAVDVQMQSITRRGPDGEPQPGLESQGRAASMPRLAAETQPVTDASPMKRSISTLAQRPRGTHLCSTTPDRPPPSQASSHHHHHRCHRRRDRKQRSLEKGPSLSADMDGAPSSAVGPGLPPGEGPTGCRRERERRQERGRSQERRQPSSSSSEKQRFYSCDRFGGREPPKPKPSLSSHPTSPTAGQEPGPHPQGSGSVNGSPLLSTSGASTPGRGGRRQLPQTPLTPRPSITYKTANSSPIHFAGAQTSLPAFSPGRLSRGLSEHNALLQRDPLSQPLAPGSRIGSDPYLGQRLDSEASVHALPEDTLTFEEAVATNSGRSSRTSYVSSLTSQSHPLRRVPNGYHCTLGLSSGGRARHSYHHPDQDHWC
Structure (SMILES),IC50 [3] [nM],inhibition at 10 µM [5] [%],also measured
"COc1c(Cl)cc(C2C(C(=O)O)=CNC=C2C(=O)OC/C=C/c2ccccc2)cc1Cl (single isomer, unassigned; (+))",720,,inhibition in vivo at 3 mg/kg (Rattus norvegicus [1]): 35%; IC50 [2]: 44000 nM; inhibition (INH) [4]: 6.5%
O=C(O)C1=CNC=C(C(=O)OC/C=C/c2ccccc2)C1c1cccc(Cl)c1 (centres undefined),1600,,IC50 [2]: 9100 nM
O=C(O)C1=CNC=C(C(=O)OC/C=C/c2ccccc2)C1c1cccc(C(F)(F)F)c1 (centres undefined),1200,40,
O=C(O)C1=CNC=C(C(=O)OC/C=C/c2ccccc2)C1c1ccc(Cl)c(Cl)c1 (centres undefined),750,41,
COC(OC)C1=C(C(=O)OC/C=C/c2ccccc2)C(c2cccc(Cl)c2)C(C(=O)O)=CN1 (centres undefined),1100,44,
COc1c(Cl)cc(C2C(C(=O)O)=CNC(C(OC)OC)=C2C(=O)OC/C=C/c2ccccc2)cc1Cl (centres undefined),1200,20,
COc1c(Cl)cc(C2C(C(=O)O)=CNC=C2C(=O)OC/C=C/c2ccccc2)cc1Cl (stereo in doubt; 3f),580,,inhibition (INH) [4]: 19%
COc1ccc(C2C(C(=O)O)=CNC(C(OC)OC)=C2C(=O)OC/C=C/c2ccccc2)cc1Cl (centres undefined),1500,26,
NCC1(CC(=O)O)CCCCC1 [GABAPENTIN],,,inhibition in vivo at 100 mg/kg (Rattus norvegicus [6]): 33%
COC(OC)C1=C(C(=O)OC/C=C/c2ccccc2)C(c2cccc(C(F)(F)F)c2)C(C(=O)O)=CN1 (centres undefined),1100,17,
O=C(O)C1=CNC=C(C(=O)OC/C=C/c2ccccc2)C1c1ccc(Cl)cc1 (centres undefined),1200,16,
COC(OC)C1=C(C(=O)OC/C=C/c2ccccc2)C(c2cccc(Cl)c2)C(C(=O)O)=C(C)N1 (centres undefined),3000,,
COc1c(Cl)cc(C2C(C(=O)O)=CNC=C2C(=O)OC/C=C/c2ccccc2)cc1Cl (stereo in doubt; (-)-3f),840,,inhibition (INH) [4]: 28%
COC(OC)C1=C(C(=O)OC/C=C/c2ccccc2)C(c2ccc(Cl)c(Cl)c2)C(C(=O)O)=CN1 (centres undefined),520,31,
COc1ccc(C2C(C(=O)O)=CNC=C2C(=O)OC/C=C/c2ccccc2)cc1Cl (centres undefined),1300,15,
COC(OC)C1=C(C(=O)OC/C=C/c2ccccc2)C(c2ccc(Cl)cc2)C(C(=O)O)=CN1 (centres undefined),1100,7.9,
COC(OC)C1=C(C(=O)OC/C=C/c2ccccc2)C(c2cc(Cl)cc(Cl)c2)C(C(=O)O)=CN1 (centres undefined),1000,4,
